# According to article PMC8179362 (Chemical Science, 2021):
# Tested on: VERO
# Test: Cytotoxicity, MTT assay
# Type: cell-based, African green monkey
# Details: 260, 355 and 530 μM, 24 hs
row,Compound,Cytotoxicity (cell viability)
1,"CCOC(=O)[C@@]1(CS)N[C@@H](C(=O)O)CS1 [D-anti-1a, (2R,4S)-2-(ethoxycarbonyl)-2-(mercaptomethyl)thiazolidine-4-carboxylic acid]",induced a decline in cell viability percentages in almost all conditions

# Target: NDM-1 (Klebsiella pneumoniae, UniProt C7C422)
# Test: Imipenem hydrolysis by purified NDM-1, competitive inhibition model
# Type: biochemical
# Details: not given
# NDM-1, sequence (C7C422 29-270, looked up, species assumed): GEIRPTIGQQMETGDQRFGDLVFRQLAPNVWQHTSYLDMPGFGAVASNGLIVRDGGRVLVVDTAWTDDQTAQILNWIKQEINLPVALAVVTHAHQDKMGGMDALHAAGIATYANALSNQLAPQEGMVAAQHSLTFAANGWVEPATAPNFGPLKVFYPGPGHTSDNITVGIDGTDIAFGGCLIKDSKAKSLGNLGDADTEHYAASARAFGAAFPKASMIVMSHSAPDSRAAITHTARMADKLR
row,Compound,Ki
1,"CCOC(=O)[C@@]1(CS)N[C@@H](C(=O)O)CS1 [D-anti-1a, (2R,4S)-2-(ethoxycarbonyl)-2-(mercaptomethyl)thiazolidine-4-carboxylic acid]",2500 ± 500 nM
2,"CCOC(=O)[C@@]1(CS)N[C@@H](C(=O)O)C(C)(C)S1 [D-anti-1b, (2R,4S)-2-(Ethoxycarbonyl)-2-(mercaptomethyl)-5,5-dimethylthiazolidine-4-carboxylic acid]",3100 ± 300 nM
3,"CCOC(=O)[C@]1(CS)N[C@H](C(=O)O)CS1 [L-anti-1a, (2S,4R)-2-(ethoxycarbonyl)-2-(mercaptomethyl)thiazolidine-4-carboxylic acid]",5200 ± 700 nM

# Tested on: L929
# Test: Cytotoxicity, MTT assay
# Type: cell-based, mouse
# Details: 260, 355 and 530 μM, 24 hs
row,Compound,Cytotoxicity (cell viability)
1,"CCOC(=O)[C@@]1(CS)N[C@@H](C(=O)O)CS1 [D-anti-1a, (2R,4S)-2-(ethoxycarbonyl)-2-(mercaptomethyl)thiazolidine-4-carboxylic acid]",induced a decline in cell viability percentages in almost all conditions

# Target: E. coli cells expressing NDM-1 (Klebsiella pneumoniae, UniProt C7C422)
# Sequence (C7C422 29-270, looked up): as the sequence (C7C422 29-270, looked up, species assumed) above
# Test: not given
# Type: cell-based
# Details: not given
row,Compound,IC50
1,"CCOC(=O)[C@@]1(CS)N[C@@H](C(=O)O)CS1 [D-anti-1a, (2R,4S)-2-(ethoxycarbonyl)-2-(mercaptomethyl)thiazolidine-4-carboxylic acid]",64000 ± 5000 nM
2,"CCOC(=O)[C@@]1(CS)N[C@@H](C(=O)O)C(C)(C)S1 [D-anti-1b, (2R,4S)-2-(Ethoxycarbonyl)-2-(mercaptomethyl)-5,5-dimethylthiazolidine-4-carboxylic acid]",210000 ± 10000 nM
3,"CCOC(=O)[C@]1(CS)N[C@H](C(=O)O)CS1 [L-anti-1a, (2S,4R)-2-(ethoxycarbonyl)-2-(mercaptomethyl)thiazolidine-4-carboxylic acid]",54000 ± 4000 nM

# Target: IMP-1 (Serratia marcescens, UniProt P52699)
# Sequence (P52699 19-246, looked up, species assumed): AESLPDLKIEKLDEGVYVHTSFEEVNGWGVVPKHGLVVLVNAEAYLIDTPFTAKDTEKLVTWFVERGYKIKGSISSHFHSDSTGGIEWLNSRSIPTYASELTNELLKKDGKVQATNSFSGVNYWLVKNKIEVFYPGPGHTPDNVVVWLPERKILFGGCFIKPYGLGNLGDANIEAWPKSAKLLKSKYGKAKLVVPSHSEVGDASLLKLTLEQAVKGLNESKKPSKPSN
# Test: Imipenem hydrolysis by purified IMP-1, competitive inhibition model
# Type: biochemical
# Details: not given
row,Compound,Ki
1,"CCOC(=O)[C@@]1(CS)N[C@@H](C(=O)O)CS1 [D-anti-1a, (2R,4S)-2-(ethoxycarbonyl)-2-(mercaptomethyl)thiazolidine-4-carboxylic acid]",1300 ± 100 nM
2,"CCOC(=O)[C@@]1(CS)N[C@@H](C(=O)O)C(C)(C)S1 [D-anti-1b, (2R,4S)-2-(Ethoxycarbonyl)-2-(mercaptomethyl)-5,5-dimethylthiazolidine-4-carboxylic acid]",930 ± 80 nM
3,"CCOC(=O)[C@]1(CS)N[C@H](C(=O)O)CS1 [L-anti-1a, (2S,4R)-2-(ethoxycarbonyl)-2-(mercaptomethyl)thiazolidine-4-carboxylic acid]",1000 ± 200 nM

# Tested on: Enterobacter spp. (42713), IMP
# Test: Imipenem MIC, broth microdilution, clinical isolate
# Type: cell-based
# Details: Enterobacter spp. (42713), IMP; MMTZ at constant 100 mg/L
# Method in brief: (§1)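 Clinical Enterobacterales isolates producing MBLs. Carbapenem MIC was determined for the carbapenem alone and in the presence of test compound, and the shift in MIC was assessed. Imipenem was the carbapenem for most strains. Morganellaceae strains were tested with meropenem instead, because of their intrinsic reduced susceptibility to imipenem.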
row,Compound,MIC of imipenem (IMI) + MMTZ
1,"CCOC(=O)[C@@]1(CS)N[C@@H](C(=O)O)CS1 [D-anti-1a, (2R,4S)-2-(ethoxycarbonyl)-2-(mercaptomethyl)thiazolidine-4-carboxylic acid]",8 µg/mL
2,"CCOC(=O)[C@@]1(CS)N[C@@H](C(=O)O)C(C)(C)S1 [D-anti-1b, (2R,4S)-2-(Ethoxycarbonyl)-2-(mercaptomethyl)-5,5-dimethylthiazolidine-4-carboxylic acid]",8 µg/mL
3,"CCOC(=O)[C@]1(CS)N[C@H](C(=O)O)CS1 [L-anti-1a, (2S,4R)-2-(ethoxycarbonyl)-2-(mercaptomethyl)thiazolidine-4-carboxylic acid]",16 µg/mL

# Tested on: K. pneumoniae (LC 82), IMP-13
# Test: as above
# Type: cell-based
# Details: MMTZ at constant 100 mg/L
# Method in brief: as §1
row,Compound,MIC of imipenem (IMI) + MMTZ
1,"CCOC(=O)[C@]1(CS)N[C@H](C(=O)O)CS1 [L-anti-1a, (2S,4R)-2-(ethoxycarbonyl)-2-(mercaptomethyl)thiazolidine-4-carboxylic acid]",0.5 µg/mL

# Tested on: HEK293
# Test: Cytotoxicity, MTT assay
# Type: cell-based, human
# Details: 260, 355 and 530 μM, 24 hs
row,Compound,Cytotoxicity (cell viability)
1,"CCOC(=O)[C@@]1(CS)N[C@@H](C(=O)O)CS1 [D-anti-1a, (2R,4S)-2-(ethoxycarbonyl)-2-(mercaptomethyl)thiazolidine-4-carboxylic acid]",induced a decline in cell viability percentages in almost all conditions
2,"CCOC(=O)[C@]1(CS)N[C@H](C(=O)O)CS1 [L-anti-1a, (2S,4R)-2-(ethoxycarbonyl)-2-(mercaptomethyl)thiazolidine-4-carboxylic acid]",more selectively toxic towards the HEK293 cell line

# Tested on: clinical isolates producing MBLs
# Test: Antimicrobial susceptibility testing, statements on the whole panel
# Type: cell-based
# Details: MMTZ at constant 100 mg/L, Enterobacterales clinical isolates
# Method in brief: as §1
row,Compound,Reduction in MIC values of imipenem
1,"CCOC(=O)[C@@]1(CS)N[C@@H](C(=O)O)C(C)(C)S1 [D-anti-1b, (2R,4S)-2-(Ethoxycarbonyl)-2-(mercaptomethyl)-5,5-dimethylthiazolidine-4-carboxylic acid]",up to 16 fold

# Tested on: not listed separately
# Test: Chemical stability in PBS
# Type: physicochemical
# Details: PBS pH 7.2, 27 °C, 6 h
row,Compound,Degradation in PBS by LCMS
1,"CCOC(=O)[C@@]1(CS)N[C@@H](C(=O)O)C(C)(C)S1 [D-anti-1b, (2R,4S)-2-(Ethoxycarbonyl)-2-(mercaptomethyl)-5,5-dimethylthiazolidine-4-carboxylic acid]",did not hydrolyse to penicillamine and the main degradation product was the disulphide derivative

# Same assay, conditions: PBS pH 7.2, 27 °C, after 6 hours
row,Compound,Intact MMTZ remaining
1,"CCOC(=O)[C@@]1(CS)N[C@@H](C(=O)O)C(C)(C)S1 [D-anti-1b, (2R,4S)-2-(Ethoxycarbonyl)-2-(mercaptomethyl)-5,5-dimethylthiazolidine-4-carboxylic acid]",88%

# Tested on: K. pneumoniae (6907), VIM-2
# Test: Imipenem MIC, broth microdilution, clinical isolate
# Type: cell-based
# Details: MMTZ at constant 100 mg/L
# Method in brief: as §1
row,Compound,MIC of imipenem (IMI) + MMTZ
1,"CCOC(=O)[C@@]1(CS)N[C@@H](C(=O)O)CS1 [D-anti-1a, (2R,4S)-2-(ethoxycarbonyl)-2-(mercaptomethyl)thiazolidine-4-carboxylic acid]",2 µg/mL
2,"CCOC(=O)[C@@]1(CS)N[C@@H](C(=O)O)C(C)(C)S1 [D-anti-1b, (2R,4S)-2-(Ethoxycarbonyl)-2-(mercaptomethyl)-5,5-dimethylthiazolidine-4-carboxylic acid]",1 µg/mL
3,"CCOC(=O)[C@]1(CS)N[C@H](C(=O)O)CS1 [L-anti-1a, (2S,4R)-2-(ethoxycarbonyl)-2-(mercaptomethyl)thiazolidine-4-carboxylic acid]",2 µg/mL

# Target: VIM-2 (Escherichia coli, UniProt Q5U7L7)
# Test: Imipenem hydrolysis by purified VIM-2, competitive inhibition model
# Type: biochemical
# Details: not given
row,Compound,Ki
1,"CCOC(=O)[C@@]1(CS)N[C@@H](C(=O)O)CS1 [D-anti-1a, (2R,4S)-2-(ethoxycarbonyl)-2-(mercaptomethyl)thiazolidine-4-carboxylic acid]",390 ± 40 nM
2,"CCOC(=O)[C@@]1(CS)N[C@@H](C(=O)O)C(C)(C)S1 [D-anti-1b, (2R,4S)-2-(Ethoxycarbonyl)-2-(mercaptomethyl)-5,5-dimethylthiazolidine-4-carboxylic acid]",900 ± 100 nM
3,"CCOC(=O)[C@]1(CS)N[C@H](C(=O)O)CS1 [L-anti-1a, (2S,4R)-2-(ethoxycarbonyl)-2-(mercaptomethyl)thiazolidine-4-carboxylic acid]",380 ± 50 nM

# Tested on: K. aerogenes (6915), VIM-2
# Test: Imipenem MIC, broth microdilution, clinical isolate
# Type: cell-based
# Details: MMTZ at constant 100 mg/L
# Method in brief: as §1
row,Compound,MIC of imipenem (IMI) + MMTZ
1,"CCOC(=O)[C@@]1(CS)N[C@@H](C(=O)O)CS1 [D-anti-1a, (2R,4S)-2-(ethoxycarbonyl)-2-(mercaptomethyl)thiazolidine-4-carboxylic acid]",2 µg/mL
2,"CCOC(=O)[C@@]1(CS)N[C@@H](C(=O)O)C(C)(C)S1 [D-anti-1b, (2R,4S)-2-(Ethoxycarbonyl)-2-(mercaptomethyl)-5,5-dimethylthiazolidine-4-carboxylic acid]",2 µg/mL
3,"CCOC(=O)[C@]1(CS)N[C@H](C(=O)O)CS1 [L-anti-1a, (2S,4R)-2-(ethoxycarbonyl)-2-(mercaptomethyl)thiazolidine-4-carboxylic acid]",4 µg/mL

# Tested on: K. pneumoniae (5639), VIM-24
# Test: as above
# Type: cell-based
# Details: MMTZ at constant 100 mg/L
# Method in brief: as §1
row,Compound,MIC of imipenem (IMI) + MMTZ
1,"CCOC(=O)[C@@]1(CS)N[C@@H](C(=O)O)CS1 [D-anti-1a, (2R,4S)-2-(ethoxycarbonyl)-2-(mercaptomethyl)thiazolidine-4-carboxylic acid]",4 µg/mL
2,"CCOC(=O)[C@@]1(CS)N[C@@H](C(=O)O)C(C)(C)S1 [D-anti-1b, (2R,4S)-2-(Ethoxycarbonyl)-2-(mercaptomethyl)-5,5-dimethylthiazolidine-4-carboxylic acid]",1 µg/mL
3,"CCOC(=O)[C@]1(CS)N[C@H](C(=O)O)CS1 [L-anti-1a, (2S,4R)-2-(ethoxycarbonyl)-2-(mercaptomethyl)thiazolidine-4-carboxylic acid]",8 µg/mL

# Tested on: K. pneumoniae (1.37), NDM
# Test: as above
# Type: cell-based
# Details: MMTZ at constant 100 mg/L
# Method in brief: as §1
row,Compound,MIC of imipenem (IMI) + MMTZ
1,"CCOC(=O)[C@@]1(CS)N[C@@H](C(=O)O)CS1 [D-anti-1a, (2R,4S)-2-(ethoxycarbonyl)-2-(mercaptomethyl)thiazolidine-4-carboxylic acid]",8 µg/mL
2,"CCOC(=O)[C@@]1(CS)N[C@@H](C(=O)O)C(C)(C)S1 [D-anti-1b, (2R,4S)-2-(Ethoxycarbonyl)-2-(mercaptomethyl)-5,5-dimethylthiazolidine-4-carboxylic acid]",8 µg/mL
3,"CCOC(=O)[C@]1(CS)N[C@H](C(=O)O)CS1 [L-anti-1a, (2S,4R)-2-(ethoxycarbonyl)-2-(mercaptomethyl)thiazolidine-4-carboxylic acid]",8 µg/mL

# Tested on: E. coli (8.68), NDM-1
# Test: as above
# Type: cell-based
# Details: E. coli (8.68), NDM-1; MMTZ at constant 100 mg/L
# Method in brief: as §1
row,Compound,MIC of imipenem (IMI) + MMTZ
1,"CCOC(=O)[C@@]1(CS)N[C@@H](C(=O)O)CS1 [D-anti-1a, (2R,4S)-2-(ethoxycarbonyl)-2-(mercaptomethyl)thiazolidine-4-carboxylic acid]",16 µg/mL
2,"CCOC(=O)[C@@]1(CS)N[C@@H](C(=O)O)C(C)(C)S1 [D-anti-1b, (2R,4S)-2-(Ethoxycarbonyl)-2-(mercaptomethyl)-5,5-dimethylthiazolidine-4-carboxylic acid]",16 µg/mL
